Laboratory results published in ChEMBL document CHEMBL1121946, “Antiallergy agents. 2. 2-Phenyl-5-(1H-tetrazol-5-yl)pyrimidin-4(3H)-ones” (1982).

What was measured:
Rattus norvegicus [1] = assay: Antiallergic activity in the passive cutaneous anaphylaxis (PCA) model in the rat was determined after oral administration; format: functional; conditions: read-out: ID50 (the source's name)
Outline: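 Male Sprague-Dawley rats underwent a modified Ovary PCA screen, with challenge 24 h after sensitization. Compounds were solubilized in aqueous NaHCO3 when possible; otherwise they were suspended in aqueous sodium citrate containing Tween 40/sodium carboxymethylcellulose. Dosing was oral, 10 min prior to antigen challenge.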

Rattus norvegicus [2] = assay: Antiallergic activity in the passive cutaneous anaphylaxis (PCA) model in the rat was determined after iv administration; format: functional; conditions: read-out: ID50 (the source's name)
Outline: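 Rat PCA screen (modified Ovary method) in male Sprague-Dawley rats, with a 24 h interval between sensitization and antigen challenge. Compounds were dissolved in aqueous NaHCO3 where possible; otherwise they were suspended in aqueous sodium citrate with Tween 40/sodium carboxymethylcellulose. Dosing was intravenous, 1 min before antigen challenge.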

`Oc1nc(-c2ccccc2OCC2CC2)ncc1-c1nn[nH]n1` showed an ED50 (Rattus norvegicus [1]) of 0.07 mg/kg.
For `CC(C)Oc1ccccc1-c1ncc(-c2nn[nH]n2)c(O)n1`, the ED50 (Rattus norvegicus [1]) was 0.04 mg/kg and the ED50 (Rattus norvegicus [2]) was 0.02 mg/kg.
For `CCCOc1ccc(OC)cc1-c1ncc(-c2nn[nH]n2)c(O)n1`, the ED50 (Rattus norvegicus [1]) was 0.03 mg/kg.
With `CCCOc1ccc(N)cc1-c1ncc(-c2nn[nH]n2)c(O)n1` the ED50 (Rattus norvegicus [1]) was 0.1 mg/kg.
With `CCCCCOc1ccccc1-c1ncc(-c2nn[nH]n2)c(O)n1` the ED50 (Rattus norvegicus [1]) was 0.4 mg/kg.
With `CCC(C)Oc1ccccc1-c1ncc(-c2nn[nH]n2)c(O)n1` (stereo not given) the ED50 (Rattus norvegicus [1]) was 0.05 mg/kg.
Compound `CCCOc1ccc([N+](=O)[O-])cc1-c1ncc(-c2nn[nH]n2)c(O)n1` has an ED50 (Rattus norvegicus [1]) of 5 mg/kg.
Work on `CCOc1ccccc1-c1ncc(-c2nn[nH]n2)c(O)n1` yielded an ED50 (Rattus norvegicus [1]) of 0.09 mg/kg and an ED50 (Rattus norvegicus [2]) of 0.02 mg/kg.
Work on `Oc1nc(-c2ccccc2)ncc1-c1nn[nH]n1` yielded an ED50 (Rattus norvegicus [1]) of 100 mg/kg.
For `CCCCOc1ccccc1-c1ncc(-c2nn[nH]n2)c(O)n1`, the ED50 (Rattus norvegicus [1]) was 0.07 mg/kg.
`CC(C)COc1ccccc1-c1ncc(-c2nn[nH]n2)c(O)n1` showed an ED50 (Rattus norvegicus [1]) of 0.1 mg/kg.
Compound `O=C([O-])c1cc(=O)c2c(OCC(O)COc3cccc4oc(C(=O)[O-])cc(=O)c34)cccc2o1.[Na+].[Na+]` [CROMOLYN SODIUM] has an ED50 (Rattus norvegicus [1]) of over 30 mg/kg and an ED50 (Rattus norvegicus [2]) of 0.3 mg/kg.
`C=CCOc1ccccc1-c1ncc(-c2nn[nH]n2)c(O)n1` showed an ED50 (Rattus norvegicus [1]) of 0.24 mg/kg.
`COc1ccccc1-c1ncc(-c2nn[nH]n2)c(O)n1` showed an ED50 (Rattus norvegicus [1]) of 0.1 mg/kg.
For `CCCOc1ccc(N(C)C)cc1-c1ncc(-c2nn[nH]n2)c(O)n1`, the ED50 (Rattus norvegicus [1]) was 0.4 mg/kg.
In the case of `CCCOc1ccccc1-c1ncc(-c2nn[nH]n2)c(O)n1`, the ED50 (Rattus norvegicus [1]) is reported as 0.04 mg/kg and the ED50 (Rattus norvegicus [2]) is reported as 0.004 mg/kg.
